In ChEMBL document CHEMBL1153499, “Synthesis, biological evaluation, and metabolic stability of acrylamide derivatives as novel CCR3 antagonists” (Bioorg Med Chem, 2009):
Values belong to the compound of their own block, whether it stands above or below them.

Legend:
[1] = Permeability by PAMPA; type: ADME; conditions: read-out: permeability
Procedure, shortened: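 PAMPA permeability measured at pH 6.5.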

[2] = Apparent permeability across human Caco-2 cells; type: ADME, cell-based
[3] = Tmax in mouse at 3 mg/kg, po; type: ADME, organism-based; design: dose 3 mg/kg, route oral; conditions: in vivo
[4] = Volume of distribution at steady state in mouse at 1 mg/kg, iv; type: ADME, organism-based; design: dose 1 mg/kg, route intravenous; conditions: in vivo, read-out: Vdss
[5] = AUC (0 to infinity) in mouse at 1 mg/kg, iv; type: ADME, organism-based; design: time infinity, dose 1 mg/kg, route intravenous; conditions: plasma
[6] = AUC (0 to infinity) in mouse at 3 mg/kg, po; type: ADME, organism-based; design: time infinity, dose 3 mg/kg, route oral; conditions: plasma
[7] = Bioavailability in mouse at 3 mg/kg, po; conditions: in vivo

- Papp [1]: > 30 ×10⁻⁶ cm/s
SMILES: O=C(NC1CC2CCC(C1)N2Cc1ccc2cc(F)ccc2c1)c1ccccc1-c1ccccc1 (stereo not given)

- Papp [2]: 4 ×10⁻⁶ cm/s
- Tmax [3]: 48 min
- Vd [4]: 9.88 L/kg
- AUC(0-inf) [5]: 190 ng·h/mL
- AUC(0-inf) [6]: 200 ng·h/mL
- bioavailability [7]: 35%
SMILES: O=C(C=C1CCN(C(=O)c2ccccc2O)CC1)N[C@@H]1CCN(Cc2ccc3cc(F)ccc3c2)C1

- Papp [1]: 27.3 ×10⁻⁶ cm/s
SMILES: Cc1ccc(C(=O)N2CCC(=CC(=O)N[C@@H]3CCN(Cc4ccc5cc(F)ccc5c4)C3)CC2)c(O)c1

- Papp [1]: 4.7 ×10⁻⁶ cm/s
SMILES: O=C(NC1CC2CCC(C1)N2Cc1ccc2cc(F)ccc2c1)c1cc[n+]([O-])cc1C(=O)N1CCCCC1 (stereo not given)

- Papp [1]: 19.9 ×10⁻⁶ cm/s
SMILES: O=C(C=C1CCN(C(=O)c2ccccc2)CC1)N[C@@H]1CCN(Cc2ccc3cc(F)ccc3c2)C1
